Assay outcomes deposited in PubChem by Broad Institute.
Most compounds without a hit are left out; they make up all but 2.7% or so of the library.
CFTR F508del cor: correctors of CFTR F508del function in bronchial epithelial cells; activity (quench increase), % at 7.58 µM; actives 0.36% (n = 350,000); CFBE cells, YFP halide quenching; stimulated with forskolin plus potentiator P3; % fluorescence drop versus neutral controls;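 active means mean added fluorescence quench of at least 8% versus neutral control, with both replicates also reaching 8%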;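 further: cells transiently co-express mutant CFTR-F508del with the halide-sensitive YFP; corrector assay measuring rescue of mutant channel to the surface after 24 h compound exposure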
FGF22 binding: FGF22 (human) thermal shift binding | recombinant FGF22 thermal shift, SYPRO orange fluorescence; percent of sucrose octasulfate shift, DMSO zero | AID 651658 | actives 1.5% (n = 340,000) | activity (Tm shift, normalised), % at 9.99 µM;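 active means mean Tm shift, scaled 0 neutral to 100 positive control, at about 1.3% or above, every replicate too, limit read from the data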
Env fusion inh: inhibitors of HIV Env-mediated cell fusion. HeLa-JRFL Env/CEM21 cell fusion, luciferase. inhibition, % at 12.3 µM. actives 1.1% (n = 360,000);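 active means mean replicate inhibition score of at least 50 and every replicate individually at or above 50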;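 further: 0% = plate neutral controls and 100% = maraviroc near 300 nM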
S100A4 MyoIIA: S100A4-myosin IIA interaction inhibition. P26447. inhibition, % at 10.7 µM. S100A4/TAMRA-MyoIIA peptide fluorescence polarization. actives 0.14% (n = 360,000);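 active means mean inhibition of at least 70% across replicates, with every replicate also reaching that level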
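incubation = readout 5 min after mixing, signal stable up to 60 min | system = S100A4 monomer protein | buffer or medium = HEPES pH 7.2 with CaCl2, KCl, NaCl, DTT, Triton | benchmarks = neutral control DMSO, positive control TFP | also added = fluorescent myosin IIA peptide, 5 nM | compound dosing = one concentration per compound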
E-selectin induc: E-selectin induction on HUVECs; P16581; HUVEC E-selectin immunofluorescence imaging; normalized: neutral wells 0, TNF-alpha wells 100; activation, % at 7.58 µM; actives 0.37% (n = 260,000); AID 686992;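 active means mean E-selectin-positive cell signal at least 10% of the positive control, reached in at least 60% of replicates, without over 20% cell loss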
Target sequence (P16581 whole entry, looked up): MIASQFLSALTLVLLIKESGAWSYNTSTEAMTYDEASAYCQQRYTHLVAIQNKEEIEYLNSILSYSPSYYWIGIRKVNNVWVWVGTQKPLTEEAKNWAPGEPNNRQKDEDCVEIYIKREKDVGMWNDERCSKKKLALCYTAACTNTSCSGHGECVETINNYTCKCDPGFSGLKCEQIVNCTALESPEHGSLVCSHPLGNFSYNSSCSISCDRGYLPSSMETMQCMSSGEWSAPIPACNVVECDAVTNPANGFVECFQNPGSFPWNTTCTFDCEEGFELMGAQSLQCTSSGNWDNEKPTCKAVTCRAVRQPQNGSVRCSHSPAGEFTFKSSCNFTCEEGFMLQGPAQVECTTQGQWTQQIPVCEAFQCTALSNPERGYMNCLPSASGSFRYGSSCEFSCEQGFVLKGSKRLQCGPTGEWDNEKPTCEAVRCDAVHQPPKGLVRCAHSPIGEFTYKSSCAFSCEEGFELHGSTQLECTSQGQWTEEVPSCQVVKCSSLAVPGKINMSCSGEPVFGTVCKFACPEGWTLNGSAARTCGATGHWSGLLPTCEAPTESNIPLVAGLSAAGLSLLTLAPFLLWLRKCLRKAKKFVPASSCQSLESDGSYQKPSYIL
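System: HUVEC, human umbilical vein endothelial cells; quantity: 3,000 cells/well; buffer or medium: EGM-2 medium, gelatin-coated wells; dosing: single-point compound dose; detection: immunofluorescence imaging; evaluation: % PE-positive cells; benchmarks: TNF-alpha, DMSO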
Starred values were filed as active, the others as inactive; ! = a repeat was not active; [ ] = dose if it differs, or a comment.

Results for O=C(c1ccccc1)[C@@H]1[C@@H](C(=O)c2ccc(F)cc2)[C@@]2(C(=O)Nc3ccccc32)[C@H]2c3ccccc3C=CN12 ?
FGF22 binding: -1; Env fusion inh: 71*; S100A4 MyoIIA: -8

What do the screens show for `Cc1ccc(S(=O)(=O)N(C)C[C@@H]2Oc3ncc(/C=C/c4ccccc4)cc3C(=O)N([C@H](C)CO)C[C@@H]2C)cc1`?
CFTR F508del cor: 2; FGF22 binding: 0; Env fusion inh: 75*[16.7 µM]; S100A4 MyoIIA: 18; E-selectin induc: 0

Results for COc1ccc(/C=N/NC(=O)c2cc[n+]([O-])cc2)cc1 ?
CFTR F508del cor: 1; FGF22 binding: 0; Env fusion inh: 0; S100A4 MyoIIA: 2; E-selectin induc: 42*

Results for C[C@@H]1CN([C@@H](C)CO)C(=O)c2cc(NC(=O)Cc3cn(C)c4ccccc34)ccc2O[C@H]1CN(C)Cc1ccc2c(c1)OCO2 ?
CFTR F508del cor: 0; FGF22 binding: 0; S100A4 MyoIIA: -26; E-selectin induc: 39*

How did C=C(C)CN(CC)C(=O)CSc1nc(O)cc(=O)n1C1CCCC1 do in these assays?
CFTR F508del cor: -3; FGF22 binding: 43*; Env fusion inh: -11; S100A4 MyoIIA: -4; E-selectin induc: 1

What do the screens show for `CCCCCCc1c(O)nc(SCCN2CCOCC2)[nH]c1=O`?
CFTR F508del cor: -2; FGF22 binding: 44*; Env fusion inh: 1; S100A4 MyoIIA: 0

Results for C/C=C/c1ccc([C@H]2[C@@H](CO)N(C(=O)C3CC3)[C@@H]2CN(CC)C(C)=O)cc1 ?
CFTR F508del cor: 1; FGF22 binding: 0; S100A4 MyoIIA: 0; E-selectin induc: 0

How did C[C@H](CO)N1C[C@H](C)[C@H](CN(C)S(=O)(=O)c2ccccc2)Oc2ncc(/C=C/c3ccccc3)cc2C1=O do in these assays?
CFTR F508del cor: 1; FGF22 binding: 0; Env fusion inh: 74*[16.7 µM]; S100A4 MyoIIA: 6; E-selectin induc: 0

Results for O=C(CSc1ccc2nnc(-c3ccccn3)n2n1)N1CCOCC1 ?
CFTR F508del cor: 1; FGF22 binding: 44*; Env fusion inh: 0; S100A4 MyoIIA: 8

Results for O=C(Cc1cccnc1)N1CC(=O)N2[C@H](CO)[C@H](c3ccc(/C=C/c4ccccc4)cc3)[C@@H]2C1 ?
CFTR F508del cor: -3; FGF22 binding: 0; E-selectin induc: 0

What do the screens show for `C[C@@H]1CCCCO[C@H](CN(C)C)[C@@H](C)CN([C@H](C)CO)C(=O)c2cc(NS(=O)(=O)c3cn(C)cn3)ccc2O1`?
CFTR F508del cor: -3; FGF22 binding: 0; Env fusion inh: -6[16.7 µM]; S100A4 MyoIIA: 4; E-selectin induc: 1

Results for COc1ccc(NC(=O)N2CCN(c3ccc([N+](=O)[O-])cc3)CC2)cc1OC ?
CFTR F508del cor: -2; Env fusion inh: 13; S100A4 MyoIIA: 3; E-selectin induc: 0

Results for CCCn1c(=S)[nH]c2cc(C(=O)N3CCCC(C(=O)OCC)C3)ccc2c1=O (stereo not given) ?
Env fusion inh: 84*

What do the screens show for `CN(C)S(=O)(=O)c1ccc(Cl)c(C(=O)Nc2cccc([N+](=O)[O-])c2)c1`?
CFTR F508del cor: -6; FGF22 binding: 0; Env fusion inh: 16; S100A4 MyoIIA: 1; E-selectin induc: 0

Results for O=C(NCC(F)(F)F)[C@@H]1c2ccccc2C(=O)N(CC23CC4CC(CC(C4)C2)C3)[C@H]1c1ccc(CO)cc1 ?
CFTR F508del cor: -2; FGF22 binding: 1; Env fusion inh: 74*[16.7 µM]; S100A4 MyoIIA: -5

Results for Cc1cc(F)ccc1S(=O)(=O)N1CCCCC1CCNC(=O)C(=O)NCc1ccccn1 (stereo not given) ?
CFTR F508del cor: -2; FGF22 binding: 0; Env fusion inh: -8; S100A4 MyoIIA: 1; E-selectin induc: 75*

What do the screens show for `O=C(C1CCCCC1)N1CC2(C1)[C@H](c1ccccc1)[C@H](CO)N2Cc1ccccc1F`?
CFTR F508del cor: 0; FGF22 binding: 0; S100A4 MyoIIA: 47; E-selectin induc: 0

Results for O=C(O)CN1CCNCCN(CC(=O)O)CCNCC1 ?
CFTR F508del cor: -2; FGF22 binding: 43*; S100A4 MyoIIA: 1; E-selectin induc: 0

How did CN1[C@@H]2c3ccc(-c4ccccc4)c(=O)n3C[C@H]1[C@H](CO)[C@H]2C(=O)N1CCC(Cc2ccccc2)CC1 do in these assays?
CFTR F508del cor: 1; FGF22 binding: 0; S100A4 MyoIIA: 0; E-selectin induc: 0

How did COc1ccc(NC(=O)CN(C)CC(=O)Nc2ccc(Cl)c(S(=O)(=O)N(C)C)c2)cc1 do in these assays?
CFTR F508del cor: -1; FGF22 binding: 43*; Env fusion inh: 14; S100A4 MyoIIA: 24; E-selectin induc: 0

What do the screens show for `CCOC(=O)c1c[nH]n2c(=O)cc(C)nc12`?
CFTR F508del cor: -1; FGF22 binding: 0; Env fusion inh: -7; S100A4 MyoIIA: -1; E-selectin induc: 0

How did COc1ccccc1NC(=O)CN(Cc1ccco1)C(=O)c1ccc(N2CCCC2=O)cc1 do in these assays?
CFTR F508del cor: 2; FGF22 binding: 44*; Env fusion inh: inconclusive; S100A4 MyoIIA: -4; E-selectin induc: 1

What do the screens show for `C[C@@H]1CCCCO[C@@H](CN(C)S(=O)(=O)c2cccs2)[C@@H](C)CN([C@H](C)CO)C(=O)c2cc(NC(=O)CCCCCC(=O)Nc3ccccc3N)ccc2O1`?
CFTR F508del cor: 3; FGF22 binding: 0; Env fusion inh: 18[16.7 µM]; S100A4 MyoIIA: -6; E-selectin induc: 0

Results for CC(C)C[C@@]12C(=O)N(c3cccc(Cl)c3)C(=O)N1[C@H](c1ccc(F)cc1)[C@@H]1C(=O)N(C3CCCCC3)C(=O)[C@@H]12 ?
CFTR F508del cor: 0; FGF22 binding: 0; Env fusion inh: 15; S100A4 MyoIIA: -2; E-selectin induc: 0

How did O=C(NCCNc1ccc([N+](=O)[O-])cc1C(F)(F)F)c1ccccc1 do in these assays?
CFTR F508del cor: -2; FGF22 binding: 43*; S100A4 MyoIIA: 15

What do the screens show for `COc1ccc(S(=O)(=O)Nc2cccc3c2O[C@@H](CN(C)S(=O)(=O)c2c(C)noc2C)[C@H](C)CN([C@H](C)CO)C3=O)cc1`?
CFTR F508del cor: 1; FGF22 binding: -1; S100A4 MyoIIA: 0; E-selectin induc: -11

What do the screens show for `CN(C)CCCNC(=O)C[C@H]1CC[C@@H]2[C@@H](COc3ccc(NC(=O)NC4CCCC4)cc3C(=O)N2C)O1`?
CFTR F508del cor: -1; Env fusion inh: -16[16.7 µM]; E-selectin induc: 0

Results for CCOC(=O)CC1(CC)Oc2ccccc2N1S(=O)(=O)c1ccc(C)cc1 (stereo not given) ?
CFTR F508del cor: 3; FGF22 binding: 0; Env fusion inh: 64*; S100A4 MyoIIA: 0; E-selectin induc: -5
